Data as given in ChEMBL document CHEMBL4699644, “Discovery of a potent dual inhibitor of wild-type and mutant respiratory syncytial virus fusion proteins through the modulation of atropisomer interconversion properties” (Bioorg Med Chem, 2020).

Key:
[1] = Protein binding in human plasma at 1 ug/ml incubated for 4 hrs by LC-MS analysis; assay type: ADME, cell-free; settings: at 1 µg/mL, read-out: PPB (converted)
Method in brief: (§1)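 Equilibrium dialysis with 12–14 kDa cutoff membrane. Compound dissolved in DMSO and spiked into blank plasma at 1 μg/mL final. Plasma dialysed against phosphate buffer pH 7.4 at 37 °C, 5% CO2, 4 h. Compound in plasma and buffer measured by LC-MS/MS and % bound calculated.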

CYP3A = assay: Inhibition of human liver microsomes CYP3A at 10 uM using testosterone as substrate in presence of NADPH preincubated for 30 mins followed by substrate addition and measured after 10 mins by LC/MS analysis; assay type: ADME, Microsome; settings: probe testosterone, time 40 min
Method in brief: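 Compound preincubated 0 or 30 min at 37 °C with human liver microsomes (0.5 mg protein/mL) in sodium–potassium phosphate buffer pH 7.4 with NADPH-regenerating system. Then diluted 10-fold into secondary buffer with testosterone 250 μM plus NADPH-regenerating system and incubated 10 min. Stopped with acetonitrile containing internal standard, centrifuged, LC-MS/MS. Value is the difference in % inhibition between 0- and 30-min preincubation.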

[2] = Protein binding in mouse plasma at 1 ug/ml incubated for 4 hrs by LC-MS analysis; assay type: ADME, cell-free; settings: at 1 µg/mL, read-out: PPB (converted); method in brief: as §1
[3] = Permeability of compound incubated for 4 hrs by PAMPA assay; assay type: ADME; settings: read-out: permeability
Method in brief: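 Artificial membrane permeation run 4 h at room temperature and quantified by UV plate reader. Apparent permeability calculated at pH 6.2.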

Row | SMILES | fraction unbound at 4 h, 1 ug/ml [1] | inhibition at 10 min, 10 µM (CYP3A) | fraction unbound at 4 h, 1 ug/ml [2] | Papp at 4 h [3]
1 | CN1CCNC(=O)COc2ccc(Cl)cc2C(=O)N2CCCC[C@H]2c2cc3nc([C@H]4C[C@H](O)C4)cc1n3n2 | 0.093 | -1.4% | 0.145 | –
2 | CN1CCNC(=O)COc2ccc(F)cc2C(=O)N2CCCC[C@H]2c2cc3nc([C@H]4C[C@H](O)C4)cc1n3n2 | – | 0.4% | – | 27 ×10⁻⁶ cm/s
3 | CN1CCNC(=O)COc2ccc(Cl)cc2C(=O)N2CCCCC2c2cc3nc(N4CCC4)cc1n3n2 (stereo unspecified) | – | -2.9% | – | –
4 | CN1CCNC(=O)COc2ccc(F)cc2C(=O)N2CCCC[C@H]2c2cc3nc([C@H]4C[C@@H](O)C4)cc1n3n2 | – | – | – | 28 ×10⁻⁶ cm/s
5 | Cc1ccc2c(c1)C(=O)N1CCCCC1c1cc3nc(N4CCC4)cc(n3n1)N(C)CCNC(=O)CO2 (stereo unspecified) | 0.064 | 60.1% | 0.031 | –
6 | Cc1ccc2c(c1)C(=O)N1CCCC[C@H]1c1cc3nc([C@H]4C[C@H](O)C4)cc(n3n1)N(C)CCNC(=O)CO2 | 0.112 | 57% | 0.222 | –
7 | CN1CCNC(=O)COc2ccc(F)cc2C(=O)N2CCCC[C@H]2c2cc3nc(N4CC[C@H](N)C4)cc1n3n2 | – | – | – | 0.3 ×10⁻⁶ cm/s

Second part, the compound after the results:

Row | fraction unbound at 4 h, 1 ug/ml [1] | inhibition at 10 min, 10 µM (CYP3A) | fraction unbound at 4 h, 1 ug/ml [2] | Papp at 4 h [3] | SMILES
8 | – | – | – | 3.3 ×10⁻⁶ cm/s | CN1CCNC(=O)COc2ccc(F)cc2C(=O)N2CCCC[C@H]2c2cc3nc(N4CC(N)C4)cc1n3n2
9 | – | – | – | 8 ×10⁻⁶ cm/s | CN1CCNC(=O)COc2ccc(F)cc2C(=O)N2CCCC[C@H]2c2cc3nc(N4CC(O)C4)cc1n3n2
10 | 0.13 | -4.7% | 0.02 | 80 ×10⁻⁶ cm/s | CN1CCNC(=O)COc2ccc(F)cc2C(=O)N2CCCC[C@H]2c2cc3nc(N4CCC4)cc1n3n2
11 | – | – | – | 5.9 ×10⁻⁶ cm/s | CNC1CN(c2cc3n4nc(cc4n2)[C@@H]2CCCCN2C(=O)c2cc(F)ccc2OCC(=O)NCCN3C)C1
